In this data set the test system is MS2 coat protein. Nature of the data set: apparent Kd, MS2 coat protein; higher = weaker binding; RNA-MaP array; FMN 200 µM where present. In a few lines:
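The apparent Kd is the median of filtered binding-curve fits, one per cluster, to green signal normalised to red-channel RNA signal and control-cluster median Fmax. The clusters were on Illumina sequencing chips, and stalled E. coli RNA polymerase had transcribed the designs on them. Titration used SNAP-549-labelled MS2 coat protein from 0.7 or 1.5 nM, doubling to 3 µM, without and then with constant ligand, in 100 mM Tris-HCl pH 7.5, 80 mM KCl, 4 mM MgCl2, BSA, DTT, yeast tRNA and Tween-20.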

[1] abbreviates: designed as: OFF switch for flavin mononucleotide, no ligand.
The mark [2] stands for this setting: ligand present: flavin mononucleotide, designed as: OFF switch for flavin mononucleotide.
The mark [3] stands for this setting: designed as: ON switch for flavin mononucleotide, no ligand.
Setting [4] is: ligand present: flavin mononucleotide, designed as: ON switch for flavin mononucleotide.

“GGAUGACAAAGUCAUCCAAUUCGAACAUGAGGAUCACCCAUGUAGGAUAUGCUUCUCAAAGAGAAGCAGAAGGACAUGUGCCUU”: the “apparent Kd” value under setting [1] was found to be 29.5 nM and the “apparent Kd” value under setting [2] amounted to 215 nM.

For the sequence “GCAGACGUAGUGAGGAUAUGCUCUACCUCGGUAGAGCAGAAGGCACAUGAGGAUCACCCAUGUGGUUCCUCUGC”, the “apparent Kd” value reads like this: under setting [1], 19.1 nM; under setting [2], 80.9 nM.

As to “UUGCUACAUGAGGAUCACCCAUGUCAGGAUAUUGUCUAUACCGUGGAAGCUGUGUCGAUAAGAAGGGACUGUCU”, the “apparent Kd” value reads like this: under setting [1], 24.1 nM; under setting [2], 41.6 nM.

In the case of “UGUGCGUUGAUCUUCGAUCGGAGUACAUGAGGAUCACCCAUGUAGGAUAUUCAAAGACGCAGAUAGAAGAAGGACAUCGGUUUC”, the “apparent Kd” value under setting [1] was 10.6 nM and the “apparent Kd” value under setting [2] was determined as 9.43 nM.

Regarding “ACAUGAUAUGUAGGAUAUCACAUUAAUUGAUUCAUAUUUCAAUAUAGCAUUUGAGAAGGACAUUUACAUGAGGAUCACCCAUGU”, the “apparent Kd” value reads like this: under setting [1], 9.18 nM; under setting [2], 8.64 nM.

Regarding “AUAUGUGUCGAGAAGGGCUCACGUAACGGAACAGCAGGAUAUCGACAUGAGGAUCACCCAUGUCGGAACGAACGGAUCUUUACU”, the “apparent Kd” value was determined as 7.22 nM under setting [1] and 8.53 nM under setting [2].

Turning to “AAAAGACAUGAGGAUCACCCAUGUUAAGACGUGGGAGGAUAUGUAUGGAAAACAUGCUGUACAGAAGGCCCGUGUC”, the “apparent Kd” value is, setting by setting: under setting [3], 53.8 nM; under setting [4], 19.7 nM.

As for “GAAUAUUCGUUGAACAUGAGGAUCACCCAUGUAACUUGACAUGAGGAUAUGGAUUCUAAUUGGAUCCAGAAGGUAUGAAUAUUC”, the “apparent Kd” value under setting [4] was 91.8 nM.

Regarding “ACUGUUUGAUUCCUCUUAUACAUGAGGAUCACCCAUGUUAUCGAGGAUAUGCAUUAGAGUGUUUAGCAGAAGGCGAUGUAAUUC”, the “apparent Kd” value was 5.89 nM under setting [1] and 12.9 nM under setting [2].

“UAAAUGUGAGGAUAUUCGAAUAACACGGAGACGUGUUGUUCGGAGAAGGCACAUGAGGAUCACCCAUGUUCCUU”: the “apparent Kd” value under setting [1] was 22.7 nM and the “apparent Kd” value under setting [2] was 219 nM.

As for “UAUAUAUAGGCAGGAUAUACAUGAAUAUAUAUAAUAUAAUAUAAUAUAACAUGAGGAUCACCCAUGUAGAAGGGCCAAUAUAUA”, the “apparent Kd” value under setting [1] was determined as 56.2 nM and the “apparent Kd” value under setting [2] is 117 nM.

As for “AUCAAGUGAGGAUAUGAUUAUACAACAAACUAACAUCUACAUCAGAAGGCACAUGAGGAUCACCCAUGUUUGUC”, the “apparent Kd” value under setting [1] was found to be 18.1 nM and the “apparent Kd” value under setting [2] is 16.6 nM.

Consider “GGAUAGGACAGAGGAUAUACGUGCUAGAGAUACUAGCAAAAUUUCCUCACAUGAGGAUCACCCAUGUAGAAGGCUAUCCUAUCG”, for which the “apparent Kd” value reads like this: under setting [1], 6.34 nM; under setting [2], 31.9 nM.

On to “CUCACGUUAGUAGGAUAUCCGACAUGAGGAUCACCCAUGUCACUACGCCUCAAGGGAAGGUGUAAGGAGAAGGGCUGAUAAAUA”, for which the “apparent Kd” value under setting [3] worked out at 178 nM and the “apparent Kd” value under setting [4] was found to be 88.3 nM.

Turning to “CCGUUACAUGAGGAUCACCCAUGUGAGGAUAUCGGGAUGACUGGCAGCGUGCGGGACACGAGAAGGCACUGGGC”, the “apparent Kd” value is, setting by setting: under setting [1], 55.5 nM; under setting [2], 65.1 nM.

As to “CACAAGAAAGUCGAAGGUUGAAGUAGAAGGACUACAACAUGACAUGAGGAUCACCCAUGUGCUAAGUAGGAUAUGCUUUAAUCG”, the “apparent Kd” value was 5.63 nM under setting [1] and 5.47 nM under setting [2].

As for “GCCAUCGCAUGAGGAUAUGGUCACGUUUCGUGACCAGAAGGCAUGUCAAUAGACAUGAGGAUCACCCAUGUAGUUAAGAUGGCA”, the “apparent Kd” value under setting [3] was determined as 680 nM and the “apparent Kd” value under setting [4] amounted to 59.8 nM.

“CUUGUGUUAGGAUAUGCGCCCUGAAGUGGAAGGGCCAGAGAGCAGAAGGGACAUGAGGAUCACCCAUGUGUGAC”: the “apparent Kd” value by setting is: under setting [1], 79.7 nM; under setting [2], 125 nM.

On to “GCUAUCGCAUGAGGAUAUGGUCAGCUUUGCUGACCAGAAGGCAUGUCAUAAGACAUGAGGAUCACCCAUGUAGUUAAGAUAGCA”, for which the “apparent Kd” value was determined as 840 nM under setting [3] and 50.5 nM under setting [4].

“GCCUCACAUGAGGAUCACCCAUGUCAGGAUAUAGGAGACGGCAGAAAUUCUGCCGUCGCUAGAAGGGACUGGCA”: the “apparent Kd” value under setting [1] was 44.2 nM and the “apparent Kd” value under setting [2] came to 86.9 nM.

As for “ACCUUACUGGUCAGGAUAUACAGUCUUGGGUGGGUGUAGAAGGGACAUGAGGAUCACCCAUGUAGGUUGCAGCA”, the “apparent Kd” value by setting is: under setting [1], 129 nM; under setting [2], 126 nM.

As to “GUUGGGUGUCAUGUCGCACAUGAGGAUCACCCAUGUAGGAGGUAGGAUAUCCACGAGUAACAAGAGGAGAAGGGCCGUUAGCGU”, the “apparent Kd” value runs as follows: under setting [1], 27.9 nM; under setting [2], 33.6 nM.

As for “AAUUUAAUACAUGAGGAUCACCCAUGUAAAUUAAUUAAGAUCUAGGAUAUCAGCUCGUUUAGAGCUGAGAAGGAGAUCACAUGU”, the “apparent Kd” value under setting [3] worked out at 16.6 nM and the “apparent Kd” value under setting [4] was determined as 14.1 nM.

On to “AGUUAAUAUCGAGGAUAUCCUCAUCUACAUGAGGAUCACCCAUGUAAACAUGGAGAAGGCGAUAUUAACAGCAUGUUACAUGCA”, for which the “apparent Kd” value reads like this: under setting [3], 259 nM; under setting [4], 14.9 nM.

Take “GAGUGACAUGAGGAUCACCCAUGUGAGGAUAUCGGACGGACCUUGUUAGCUUCCGCCGCGAGAAGGCACAUCGG”: the “apparent Kd” value by setting is: under setting [1], 208 nM; under setting [2], 34.5 nM.

“GUCAGCUCGUGAGGAUAUACAUGUGCUGGAAACAGCAUUAAAUAAUUCACAUGAGGAUCACCCAUGUAGAAGGCACGAGCUGAU”: the “apparent Kd” value under setting [1] was 16.8 nM and the “apparent Kd” value under setting [2] is 33.8 nM.

Regarding “UGGGUAAAUGUAGGAUAUUUAUAUUAAUAGUAUGGAGAAGGACAUGAGGAUCACCCAUGUACAGGGAAUUACCCAUUUCCUCUC”, the “apparent Kd” value under setting [1] was found to be 1010 nM and the “apparent Kd” value under setting [2] was found to be 1100 nM.

As to “GCUGUCGCAUGAGGAUAUGGUCAGCUUUGCUGACCAGAAGGCAUGUCAAUAGACAUGAGGAUCACCCAUGUAGUUAGGGCGGCU”, the “apparent Kd” value is, setting by setting: under setting [3], 571 nM; under setting [4], 57.4 nM.

With “UGCAUGUAAGGAUAUGCAUCCGCCAACGAACCGGCGGCACAGCAGAAGGUACAUGAGGAUCACCCAUGUGUCCC”, the “apparent Kd” value runs as follows: under setting [1], 34.8 nM; under setting [2], 195 nM.

For the sequence “GGAUUACAUGAGGAUCACCCAUGUGAGGAUAUCGAUGUCCUCAGUGGAGUGCGGGACUCGAGAAGGCACUUGGA”, the “apparent Kd” value under setting [1] came to 172 nM and the “apparent Kd” value under setting [2] came out at 169 nM.

“GGGUAUAUCGGAGGAUAUCAUGUAAAUACAUGAGGAUCACCCAUGUCGAUGGAGACAUCGGAGAUUGAGAAGGCCGAUGUACCG”: the “apparent Kd” value under setting [3] is 163 nM and the “apparent Kd” value under setting [4] amounted to 9.34 nM.

For “GGAUAGGACAGAGGAUAUACGUGCUAGAGAUGCUAGCAAAAUUUCCUCACAUGAGGAUCACCCAUGUAGAAGGCUGUCCUAUCG”, the “apparent Kd” value was determined as 15.8 nM under setting [1] and 393 nM under setting [2].

As to “UGUGGUGGUCAGGAUAUAAAUUGCGCCUGACGCUUAGAAGGGACUACAUGAGGAUCACCCAUGUGAGAGCUUCA”, the “apparent Kd” value was determined as 16.4 nM under setting [1] and 15.9 nM under setting [2].

For the sequence “CUAGUAUAUCAGGAUAUGAUAAUGUGUAGUAUAUCAGAAGGGAUGACAUGAGGAUCACCCAUGUUAAGGGAUGA”, the “apparent Kd” value runs as follows: under setting [1], 58.1 nM; under setting [2], 118 nM.

As for “GGUGGACAUGAGGAUCACCCAUGUGAGGAUAUCGGCUAUCUUAUCGCUGUCGGUUGCUCGAGAAGGCACAUUGU”, the “apparent Kd” value under setting [1] worked out at 76.7 nM and the “apparent Kd” value under setting [2] stood at 195 nM.

For “ACUUAAAUACCCAAAAGUCGGGCGGAGGAUAUGGAGCUUCCACCACAUGAGGAUCACCCAUGUCUUCAGAAGGCCGCCCUUGGG”, the “apparent Kd” value is, setting by setting: under setting [3], 89.6 nM; under setting [4], 8.79 nM.

With “UCUUUAUAGAUCCAUUUUAACUACAUGAGGAUCACCCAUGUGCAGGAUAUCGAUUGUUUUACUUUCGAGAAGGGCAAAUUCAGC”, the “apparent Kd” value by setting is: under setting [1], 57.6 nM; under setting [2], 131 nM.

With “AUUAUACAUGAGGAUCACCCAUGUUUUGGUGGAUCAGGAUAUAAAUUGAAUGAGUUUUAGUUAGAAGGGAUAUUUA”, the “apparent Kd” value under setting [3] came out at 50.6 nM and the “apparent Kd” value under setting [4] was 36.3 nM.

As for “AAAAAACAUGAGGAUCACCCAUGUGAGGAUAUCACUAGUCAGUCCUCGGAGUGAGUACUGAGAAGGCACAUAAA”, the “apparent Kd” value turned out to be 68.1 nM under setting [1] and 44.9 nM under setting [2].

As to “AAAUUUAACGAAGGAUAUGCUGACAUGAGGAUCACCCAUGUGUGCUUUGUGUUGCUGAAAUUGGAGCAGAAGGUCGUAUACAUA”, the “apparent Kd” value was 101 nM under setting [1] and 148 nM under setting [2].

On to “CCUCUACAUGAGGAUCACCCAUGUGAGGAUAUCUCGGAGCAGCCACUUAAGGCACUCCAGAGAAGGCACGUGUA”, for which the “apparent Kd” value is, setting by setting: under setting [1], 18 nM; under setting [2], 25.7 nM.

Consider “GCAGGCUGCUCUGAAGCUACAUUCGAGGAUAUGAUCCAAGACAUGAGGAUCACCCAUGUAGAAGAUCAGAAGGCGAUGGCUAGG”, for which the “apparent Kd” value is, setting by setting: under setting [3], 89.8 nM; under setting [4], 9.77 nM.

“GCCAGGUGGGUAGGAUAUGGCUAUGUCUCAUUGCUAGAAGGACCAACUGCUACAUGAGGAUCACCCAUGUCGUAGUGCACCCGG”: the “apparent Kd” value turned out to be 78.9 nM under setting [3] and 25.4 nM under setting [4].

“CCGGAUACGGGUAGCUGACAUGAGGAUCACCCAUGUGAAUCUGAGGAUAUGGAUCCUAAUUGGAUCCAGAAGGCAGUCAGCUAC”: the “apparent Kd” value reads like this: under setting [3], 618 nM; under setting [4], 61.5 nM.

As to “UUUAUGUAGGAGAAGGAGGACUUCAUGAGGAUCACCCAUGUGUUAGGACUUAGGAUAUUUGACGACAUGAGGAUCACCCAUGUG”, the “apparent Kd” value is, setting by setting: under setting [3], 64.3 nM; under setting [4], 56.5 nM.

Turning to “CAAGAUGUCUGGUAAUUGCGUACACAGGAUAUGGAUUGUUACAUGAGGAUCACCCAUGUUUCCUUUCAGAAGGGUGUAUCAUGU”, the “apparent Kd” value stood at 208 nM under setting [3] and 20.5 nM under setting [4].

For “AACAGCUCGUCAGGAUAUAUUUUCUAAUUAUGUAUUUAUGUACAUGAGGAUCACCCAUGUUGUUAGUAGAAGGGACGAGCUGAA”, the “apparent Kd” value is 11.7 nM under setting [1] and 12.1 nM under setting [2].

For “CUGAUGUUAGGAUAUCAGGUCGCGCGCGAAGGCGCGCAGCAUGAGAAGGAACAUGAGGAUCACCCAUGUGACGA”, the “apparent Kd” value is, setting by setting: under setting [1], 22.4 nM; under setting [2], 60.5 nM.

For orientation: apparent Kd means the concentration giving half-maximal binding under the conditions of the assay.

The record behind these values is the EternaBench riboswitch data.
